Shown are actives, neighbours in structure and some others; about 3.1% of the full set was active somewhere.
PAFAH2 inh = inhibitors of human PAFAH2; Q99487; recombinant PAFAH2, FP-rhodamine activity probe, fluorescence polarization; inhibition, % at 3.39 µM; hit rate 0.99% among 340,000;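 active means inhibition above the mean over all tested compounds plus 3 SD, cut at about 30% in these data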;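 further: inhibitors block probe labeling of enzyme so polarization drops; 0% = enzyme with DMSO and 100% = wells lacking PAFAH2 protein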
PAFAH1B3 FP inh = PAFAH1B3 (human) inhibition; Q15102; recombinant PAFAH1B3, FP-rhodamine probe, fluorescence polarization; inhibition, % at 3.39 µM; hit rate 0.28% among 340,000;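 active means inhibition above the screen-wide average of all tested compounds plus 3 SD, cut at about 25% in these data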;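 further: 0% = enzyme with DMSO only and 100% = wells lacking PAFAH1B3 protein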
Apaf-1 inh = blocks human Apaf-1 apoptosome activity; O14727; reconstituted apoptosome caspase-3 activity, DEVD-Rh110 fluorescence; inhibition, % at 20 µM; hit rate 0.71% among 330,000; AID 489030; active means inhibition of at least 40% at 20 µM;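 further: plate controls were DMSO wells for no effect and DEVD-CHO caspase inhibitor wells for full effect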
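Material: biochemical Apaf-1 apoptosome reconstitution. Medium: Hepes buffer, pH 7.5. Also added: cytochrome c activation, bis-DEVD rhodamine 110 substrate. Timing: 30 min compound preincubation, 50 min activation, room temperature. Measured by: rhodamine 110 fluorescence at Ex 480/Em 540 nm.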
PAFAH1B2 inh = PAFAH1B2 (human) inhibition; inhibition, % at 3.39 µM; P68402; hit rate 1.2% among 340,000; recombinant PAFAH1B2, FP-rhodamine activity probe, fluorescence polarization;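 active means inhibition above the mean of all tested compounds plus 3 SD, cut at about 24% in these data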;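 further: 0% = enzyme with DMSO and 100% = wells lacking PAFAH1B2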
pPAFAH inh = inhibitors of human plasma PAF acetylhydrolase (pPAFAH); Q13093; recombinant pPAFAH, FP-rhodamine probe fluorescence polarization; inhibition, % at 3.39 µM; hit rate 1.5% among 330,000;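 active means inhibition above the mean inhibition across the screen plus 3 SD, cut at about 25% in these data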;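 further: inhibitors block binding of the rhodamine activity-based probe so polarization drops; 0% = enzyme with DMSO and 100% = wells lacking pPAFAH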
Target sequence (Q13093 whole entry, looked up): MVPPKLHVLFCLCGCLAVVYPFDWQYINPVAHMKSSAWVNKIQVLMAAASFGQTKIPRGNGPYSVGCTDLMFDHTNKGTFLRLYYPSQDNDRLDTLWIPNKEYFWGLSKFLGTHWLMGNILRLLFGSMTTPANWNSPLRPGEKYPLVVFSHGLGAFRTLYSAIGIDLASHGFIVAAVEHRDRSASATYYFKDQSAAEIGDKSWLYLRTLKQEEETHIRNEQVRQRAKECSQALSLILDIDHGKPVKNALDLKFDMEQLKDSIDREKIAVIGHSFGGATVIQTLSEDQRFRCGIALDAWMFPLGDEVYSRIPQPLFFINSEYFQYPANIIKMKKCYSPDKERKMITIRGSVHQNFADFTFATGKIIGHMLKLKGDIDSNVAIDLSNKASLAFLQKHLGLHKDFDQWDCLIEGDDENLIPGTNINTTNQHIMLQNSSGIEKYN
An asterisk follows results filed as active; . = no result shown.

SMILES	PAFAH2 inh	PAFAH1B3 FP inh	Apaf-1 inh	PAFAH1B2 inh	pPAFAH inh
CC(C)=CCc1cc([C@@H]2CC(=O)c3ccc(O)c(CC=C(C)C)c3O2)ccc1O	-6.4	5.1	-12.4	-3.8	-1.8
O=C(CCC1CCCN(C(=O)c2ccc3c(c2)OCO3)C1)N1CCN(c2ccccn2)CC1 (configuration not stated)	-2.6	4.5	2.6	2.6	26.7*
COc1cccc(CC(=O)OCC(=O)NC(=O)c2ccc(OC(F)F)cc2)c1	-1.6	5.7	5.3	1.6	-0.9
O=C(CCC1CCCCC1)NCCN1C2=NC[C@H](Cc3ccccc3)N2C[C@H]1Cc1ccc(O)cc1	8.6	7.5	12.5	0.9	2.4
CC(C)C[C@H](N)c1nnc(SCc2ccc(Cl)cc2)o1	-2.9	-5.4	-4.9	22.1	0.9
O=C(CCC1CCCN(C(=O)c2cccc(F)c2)C1)N1CCN(c2ccccn2)CC1 (configuration not stated)	-6.0	7.6	1.8	1.9	24.6*
CCn1nc(NS(=O)(=O)c2ccc([N+](=O)[O-])cc2)c2cc3cccc(C)c3nc21	14.2	8.4	0.9	6.7	27.7*
Cc1ccc(S(=O)(=O)Nc2cccnc2)cc1C	1.0	3.5	-1.1	-0.2	-1.6
Cc1sc(NC(=O)c2sc3nc4c(C)cccc4cc3c2N)c(C#N)c1C	12.3	1.5	38.1	5.5	27.2*
C/C(=N\OCC(=O)Nc1cc(C)cc(C)c1)c1ccc2c(c1)OCCO2	-0.4	-0.1	12.1	1.2	1.9
COc1ccc(-c2nc(-c3ccccn3)ncc2S(C)(=O)=O)cc1	8.6	5.7	9.8	-1.8	-0.6
S=c1[nH]nc(-c2cc(-c3ccccc3)n[nH]2)n1/N=C/C=C/c1ccco1	.	.	7.9	.	26.1*
CN(C)CCNC(=O)c1cccc(S(=O)(=O)Nc2ccc(F)cc2)c1	-6.9	2.1	-1.9	-0.3	25.3*
O=S(=O)(NC1=NCCCCC1)c1cc(F)ccc1F	0.8	4.0	-3.2	3.6	-0.6
COc1ccc(/C=C2/SC(=S)N(CCC(=O)O)C2=O)cc1	3.2	10.3	-9.9	-0.1	6.4
C[C@H](NCc1c[nH]c2ccccc12)c1ccccc1	2.9	4.7	-5.8	4.2	0.9
COc1ccc2sc(-c3ccc(N(C)C)cc3)c(C#CCCO)c2c1	5.2	13.2	17.6	4.9	25.9*
Cc1ccc(N(C(=O)c2csnn2)C(C(=O)NC2CCCCC2)c2cccnc2)c(C)c1 (configuration not stated)	7.4	-2.6	5.9	-1.8	6.5
COc1cc(C(=O)OCc2csc(CC(=O)Nc3ccccc3C)n2)ccc1OCC(C)C	1.8	4.2	21.3	2.2	.
CCOC(=O)/C(=N\Nc1ncnc2ccccc12)c1ccc(C)cc1	-3.0	2.9	21.7	5.9	1.4
Cc1cccc(NC(=O)CSc2nc3ccccc3nc2N2CCCC2)c1C	7.2	2.5	22.2	3.1	16.5
Cc1cc(O)cc(C)c1NS(=O)(=O)c1ccc2ccccc2c1	-0.3	4.6	8.1	0.4	-0.8
COC(=O)c1ccc(C(=O)OC)c(NC(=O)COc2ccccc2OC)c1	2.0	10.9	10.9	-0.4	8.4
O=C(CCNS(=O)(=O)c1ccccc1)OCC(=O)c1ccc(Br)cc1	3.1	-1.4	12.1	11.4	20.7
O=C(CSc1ccccc1)NCCc1ccc(F)cc1	-4.4	-1.1	-2.5	27.5*	-0.6
SMILES	PAFAH2 inh	PAFAH1B3 FP inh	Apaf-1 inh	PAFAH1B2 inh	pPAFAH inh
O=c1[nH]c(C2CCCN(S(=O)(=O)Cc3ccccc3)C2)nc2c1nnn2Cc1cccc(Cl)c1 (configuration not stated)	4.3	-2.0	28.9	1.2	28.2*
CCc1ccc([C@@H]2CC=C(C(=O)O)[C@H](c3ccc(C(C)(C)C)cc3)N2S(=O)(=O)c2ccc(C)cc2)cc1	9.5	4.9	18.0	86.8*	18.4
O=c1c2cc(-c3ccccc3)sc2ncn1/N=C/c1ccco1	7.5	-1.9	23.7	3.8	25.9*
COc1cc(OC)cc(OC(=O)C2CCN(S(=O)(=O)c3ccc(OC)c(OC)c3)CC2)c1	-1.3	7.0	16.6	0.6	-0.2
Cc1ccc(NC(=S)NCCSc2ccc(Cl)cc2)c(C)c1	-3.1	3.2	9.9	14.6	-0.3
COC(=O)c1c(NC(=O)COc2ccc(Cl)cc2)sc2c1CC(C)(C)NC2(C)C	-4.6	-1.1	61.3*	-5.2	-0.8

Screening results: PubChem, several laboratories
